Laboratory results taken from ChEMBL document CHEMBL1157893, “The discovery and structure-activity relationships of pyrano[3,4-b]indole based inhibitors of hepatitis C virus NS5B polymerase” (Bioorg Med Chem Lett, 2010).

Tests used:
[1] = Inhibition of HCV BK NS5B polymerase; set-up: species or system Hepatitis C virus (isolate BK)
[2] = test system: Hepatitis C virus; experiment: Inhibition of HCV 1b BB7 NS5B Cdelta21 polymerase expressed in Escherichia coli after 120 mins; assay type: functional, Hepatitis C virus subtype 1b; conditions: BB7, 2 h
Procedure, shortened: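 RdRp assay with 24 nM NS5BdCT21-His in 20 mM HEPES pH 7.5, 5 mM MgCl₂, 1 mM DTT, 0.05 mg/ml BSA and NTPs. Enzyme preincubated with compound (3 nM–30) 15 min at room temperature, then reacted 120 min at room temperature. Radiolabeled RNA collected on filters and counted by scintillation. IC50 from sigmoidal variable-slope dose–response fit, relative to no-compound controls.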

[3] = test system: Hepatitis C virus; experiment: Antiviral activity against HCV 1b BB7 infected in human HuH7 cells after 3 days by ELISA; assay type: functional, organism-based, Hepacivirus hominis; conditions: genotype 1b BB7, Huh-7, 72 h
Procedure, shortened: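 HCV replicon cells; viral replication measured by ELISA against NS5A.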

[4] = test system: Hepatitis C virus; experiment: Antiviral activity against HCV 1b BB7 infected in human HuH7 cells assessed as total viral RNA level after 3 days by RT-PCR analysis; assay type: functional, Hepacivirus hominis, genotype 1b BB7, Huh-7
[5] = test system: Hepatitis C virus; experiment: Antiviral activity against HCV 1b BB7 infected in human HuH7 cells assessed as GAPDH RNA level after 3 days by RT-PCR analysis; assay type: functional, Hepacivirus hominis, genotype 1b BB7, Huh-7
[6] = Apparent permeability from apical to basolateral side of human Caco-2 cells; assay type: ADME, cell-based
[7] = Apparent permeability from basolateral to apical side of human Caco-2 cells; assay type: ADME, cell-based
[8] = Ratio of apparent permeability from basolateral to apical side over apical to basolateral side in human Caco-2 cells
[9] = Cytotoxicity against human HuH7 cells assessed as BrdU incorporation in to cellular DNA by counter assay; assay type: cell-based, Huh-7
Procedure, shortened: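 General cytotoxicity counter assay run alongside the replicon assay, read out as BrdU incorporation into cellular DNA.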

| Structure (SMILES) | IC50 [1] | IC50 [2] | EC50 [3] | CC50 [9] | other results |
| --- | --- | --- | --- | --- | --- |
| O=C(O)CC1(CC2CC2)OCCc2c1[nH]c1c(Cl)ccc(Cl)c21 (stereo unspecified) | 1.9 µM |  |  |  |  |
| CC/C=C/C1(CC(=O)O)OCCc2c1[nH]c1c(Cl)ccc(Cl)c21 (stereo unspecified) | 1.7 µM |  |  |  |  |
| CC(C)C1(CC(=O)O)OCCc2c1[nH]c1c(Cl)ccc(Cl)c21 (stereo unspecified) | 7 µM |  |  |  |  |
| O=C(O)CC1(C2CC2)OCCc2c1[nH]c1c(Cl)ccc(Cl)c21 (stereo unspecified) | 7.3 µM |  |  |  |  |
| CCC(C)C1(CC(=O)O)OCCc2c1[nH]c1c(Cl)ccc(Cl)c21 (stereo unspecified) | 0.15 µM |  |  |  |  |
| CC[C@H](C)[C@]1(CC(=O)O)OCCc2c1[nH]c1c(C)ccc(C#N)c21 | 0.13 µM | 0.26 µM | 2.2 µM |  | Activity [4]: 2.1 µM; Activity [5]: >10 µM |
| O=C(O)CC1(C2CCCC2)OCCc2c1[nH]c1c(Cl)ccc(Cl)c21 (stereo unspecified) | 3.3 µM |  |  |  |  |
| O=C(O)CC1(C2CCCCC2)OCCc2c1[nH]c1c(Cl)ccc(Cl)c21 (stereo unspecified) | > 30 µM |  |  |  |  |
| CCC1(CC(=O)O)OCCc2c1[nH]c1c(Cl)ccc(Cl)c21 (stereo unspecified) | 6.3 µM |  |  |  |  |
| CC(C#N)C1(CC(=O)O)OCCc2c1[nH]c1c(Cl)ccc(Cl)c21 (stereo unspecified) | 0.3 µM |  |  |  |  |
| CC[C@H](C)[C@]1(CC(=O)O)OCCc2c1[nH]c1c(C)c(OCCn3cccn3)cc(C#N)c21 | 0.009 µM | 0.002 µM | 0.12 µM |  | Activity [4]: 0.02 µM; Activity [5]: >20 µM |
| CCC[C@]1(CC(=O)O)OCCc2c1[nH]c1c(C)c(OCCn3cccn3)cc(C#N)c21 | 0.012 µM | 0.005 µM | 0.88 µM |  | Activity [4]: 0.14 µM; Activity [5]: >90 µM |
| CCC[C@]1(C(=O)O)OCCc2c1[nH]c1c(C)ccc(C#N)c21 | 0.7 µM |  |  |  | Activity [4]: 12 µM; Activity [5]: >30 µM; Papp A→B [6]: 3.2 ×10⁻⁶ cm/s; Papp B→A [7]: 24.2 ×10⁻⁶ cm/s; efflux ratio [8]: 7.5 |
| O=C(O)CC1(CCC(F)(F)F)OCCc2c1[nH]c1c(Cl)ccc(Cl)c21 (stereo unspecified) | 0.4 µM |  |  |  |  |
| CCOCC1(CC(=O)O)OCCc2c1[nH]c1c(Cl)ccc(Cl)c21 (stereo unspecified) | 26 µM |  |  |  |  |
| Cc1ccc(C#N)c2c3c([nH]c12)[C@](CC(=O)O)(C1CCC1)OCC3 | 0.4 µM | 1.1 µM | 29.7 µM |  |  |
| CCCCC1(CC(=O)O)OCCc2c1[nH]c1c(Cl)ccc(Cl)c21 (stereo unspecified) | 0.76 µM |  |  |  |  |
| O=C(O)CC1(C2CCC2)OCCc2c1[nH]c1c(Cl)ccc(Cl)c21 (stereo unspecified) | 0.35 µM |  |  |  |  |
| O=C(O)CC1(CC2CCCC2)OCCc2c1[nH]c1c(Cl)ccc(Cl)c21 (stereo unspecified) | 9.4 µM |  |  |  |  |
| COCC1(CC(=O)O)OCCc2c1[nH]c1c(Cl)ccc(Cl)c21 (stereo unspecified) | > 30 µM |  |  |  |  |
| COCCC1(CC(=O)O)OCCc2c1[nH]c1c(Cl)ccc(Cl)c21 (stereo unspecified) | > 24 µM |  |  |  |  |
| CSCC1(CC(=O)O)OCCc2c1[nH]c1c(Cl)ccc(Cl)c21 (stereo unspecified) | 7 µM |  |  |  |  |
| CC1(CC(=O)O)OCCc2c1[nH]c1c(Cl)ccc(Cl)c21 (stereo unspecified) | 27 µM |  |  |  |  |

| Structure (SMILES) | IC50 [1] | IC50 [2] | EC50 [3] | CC50 [9] | other results |
| --- | --- | --- | --- | --- | --- |
| CCCC1(CC(=O)O)OCCc2c1[nH]c1c(Cl)ccc(Cl)c21 (stereo unspecified) | 0.37 µM |  |  |  |  |
| CCC[C@]1(CC(=O)O)OCCc2c1[nH]c1c(C)ccc(C#N)c21 | 0.3 µM | 0.4 µM | 13.1 µM | > 100 µM | Activity [4]: 4.8 µM; Activity [5]: >160 µM; Papp A→B [6]: 24 ×10⁻⁶ cm/s; Papp B→A [7]: 2.2 ×10⁻⁶ cm/s; efflux ratio [8]: 0.09 |
| CCC(C)C1(CC(=O)O)OCCc2c1[nH]c1c(C)ccc(C#N)c21 (racemic) | 3.2 µM | 4.9 µM |  |  |  |
| CCC[C@]1([C@H](NC(=O)OCc2ccccc2)C(=O)O)OCCc2c1[nH]c1c(C)ccc(C#N)c21 (racemic) |  | 0.72 µM | 35 µM | 45 µM |  |
| CCC[C@]1([C@H](NC(C)=O)C(=O)O)OCCc2c1[nH]c1c(C)ccc(C#N)c21 (racemic) |  | 1.7 µM | > 100 µM | > 100 µM |  |
| CCCCC(=O)N[C@H](C(=O)O)[C@@]1(CCC)OCCc2c1[nH]c1c(C)ccc(C#N)c21 (racemic) |  | 5 µM | > 100 µM | > 100 µM |  |
| CCC[C@]1([C@H](NC(=O)c2ccccc2)C(=O)O)OCCc2c1[nH]c1c(C)ccc(C#N)c21 (racemic) |  | 4.5 µM | > 100 µM | > 100 µM |  |
| CCC[C@]1([C@H](NS(C)(=O)=O)C(=O)O)OCCc2c1[nH]c1c(C)ccc(C#N)c21 (racemic) |  | 6 µM | > 100 µM | > 100 µM |  |
| CCCCS(=O)(=O)N[C@H](C(=O)O)[C@@]1(CCC)OCCc2c1[nH]c1c(C)ccc(C#N)c21 (racemic) |  | 3.6 µM | > 100 µM | > 100 µM |  |
| CCCCS(=O)(=O)N[C@@H](C(=O)O)[C@@]1(CCC)OCCc2c1[nH]c1c(C)ccc(C#N)c21 (racemic) |  | 22 µM | > 100 µM | > 100 µM |  |
| CCC[C@]1([C@@H](NS(=O)(=O)c2ccccc2)C(=O)O)OCCc2c1[nH]c1c(C)ccc(C#N)c21 (racemic) |  | 16 µM | > 100 µM | > 100 µM |  |
| CCC[C@]1([C@H](NC(=O)OC)C(=O)O)OCCc2c1[nH]c1c(C)ccc(C#N)c21 (racemic) |  | 5.6 µM | > 100 µM | > 100 µM |  |
| CCC[C@]1([C@H](NC(=O)OCC)C(=O)O)OCCc2c1[nH]c1c(C)ccc(C#N)c21 (racemic) |  | 7.2 µM | > 100 µM | > 100 µM |  |
| CCC[C@]1([C@H](NS(=O)(=O)c2ccccc2)C(=O)O)OCCc2c1[nH]c1c(C)ccc(C#N)c21 (racemic) |  | 4 µM | > 100 µM | > 100 µM |  |
| CCC[C@]1([C@@H](NC(C)=O)C(=O)O)OCCc2c1[nH]c1c(C)ccc(C#N)c21 (racemic) |  | 17 µM | > 100 µM | > 100 µM |  |
| CCCCC(=O)N[C@@H](C(=O)O)[C@@]1(CCC)OCCc2c1[nH]c1c(C)ccc(C#N)c21 (racemic) |  | > 30 µM | > 100 µM | > 100 µM |  |
| CCC[C@]1([C@@H](NC(=O)c2ccccc2)C(=O)O)OCCc2c1[nH]c1c(C)ccc(C#N)c21 (racemic) |  | > 30 µM | > 100 µM | > 100 µM |  |
| CCC[C@]1([C@@H](NS(C)(=O)=O)C(=O)O)OCCc2c1[nH]c1c(C)ccc(C#N)c21 (racemic) |  | 13 µM | > 100 µM | > 100 µM |  |
| C=CCOC(=O)N[C@H](C(=O)O)[C@@]1(CCC)OCCc2c1[nH]c1c(C)ccc(C#N)c21 (racemic) |  | 5.9 µM | > 100 µM | > 100 µM |  |
| CCC[C@]1([C@H](NC(=O)OC(C)C)C(=O)O)OCCc2c1[nH]c1c(C)ccc(C#N)c21 (racemic) |  | 11 µM | > 100 µM | > 100 µM |  |
| CCC[C@]1([C@H](NC(=O)OCC(C)C)C(=O)O)OCCc2c1[nH]c1c(C)ccc(C#N)c21 (racemic) |  | 9.5 µM | > 100 µM | > 100 µM |  |
| CCC[C@]1([C@H](NC(=O)OC(C)(C)C)C(=O)O)OCCc2c1[nH]c1c(C)ccc(C#N)c21 (racemic) |  | 18 µM | > 100 µM | > 100 µM |  |
